For test [1], the species on record is Rattus norvegicus. Kind of test: Compound was evaluated for alpha -rate constant, in liver microsomes from 3-methylcholanthrene-exposed rats. To be noted: Microsome. An outline of the steps:
(§1)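 Rats (male Sprague-Dawley, 75-125 g) dosed ip with 3MC or βNF, 50 mg/kg in corn oil, on 3 successive days; liver microsomes isolated day 4. 7-Ethoxycoumarin deethylation (2.5-300 μM substrate) measured with inhibitor present; KM and Vmax by Eisenthal–Cornish-Bowden direct linear method. Ki from x-intercept of least-squares KM/Vmax vs [I]; αKi from x-intercept of 1/Vmax vs [I].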

For test [2], the species on record is Rattus norvegicus. Kind of test: Compound was evaluated for alpha -rate constant, in liver microsomes from beta-naphthoflavone-exposed rats. The note with it: Microsome. An outline of the steps:
as §1

For test [3], the species on record is Rattus norvegicus. Description: Michaelis-Menten constant for 7-ethoxycoumarin deethylation in rat liver microsomes exposed to beta-naphthoflavone at 27.5 uM. The note with it: Microsome. An outline of the steps: (§2)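 Liver microsomes from male Sprague-Dawley rats given 3MC or βNF ip (50 mg/kg/day, corn oil, 3 days), harvested day 4. NADPH-regenerating system in 0.1 M Tris-HCl pH 7.4. Substrate 2.5-300 μM final. Inhibitor added from methanol stock. Reaction started with 0.375-0.56 mg microsomal protein, run 4 min at 37 °C, stopped with TCA. 7-Hydroxycoumarin fluorescence read at pH 10.3. At least four assays per substrate concentration. KM and Vmax by direct linear method, with distribution-free 95% confidence limits.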

Test [4] is filed under the species Rattus norvegicus. Kind of test: Michaelis-Menten constant for 7-ethoxycoumarin deethylation in rat liver microsomes exposed to 3-methylcholanthrene at a concentration of 50 uM. The note with it: Microsome. In a few lines: as §2
The species named for test [5] is Rattus norvegicus. Description: Maximum rate constant for 7-ethoxycoumarin deethylation in rat liver microsomes exposed to beta-naphthoflavone at 5 uM. To be noted: Microsome. An outline of the steps: as §2
For test [6], the species on record is Rattus norvegicus. Kind of test: Michaelis-Menten constant for 7-ethoxycoumarin deethylation in rat liver microsomes exposed to beta-naphthoflavone at 50 uM. To be noted: Microsome. In a few lines: (§3)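 Liver microsomes from young male Sprague-Dawley rats (75-125 g) given the inducer ip in corn oil at 50 mg/kg on 3 successive days, microsomes isolated on day 4. 7-Ethoxycoumarin (2.5 to 300 μM final) in 0.1 M Tris-HCl pH 7.4 with NADPH-regenerating system. Reaction started with microsomal protein (0.375-0.56 mg), run 4 min at 37 °C, stopped with TCA. 7-Hydroxycoumarin read fluorometrically at pH 10.3. Inhibitor added from methanol stock, ≥4 assays per condition. KM/Vmax obtained by the Eisenthal–Cornish-Bowden direct linear method with 95% distribution-free confidence limits.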

The species named for test [7] is Rattus norvegicus. Description: Michaelis-Menten constant for 7-ethoxycoumarin deethylation in rat liver microsomes exposed to 3-methylcholanthrene at a concentration of 10 nM. To be noted: Microsome.
Test [8] is filed under the species Rattus norvegicus. Description: Maximum rate constant for 7-ethoxycoumarin deethylation in rat liver microsomes exposed to 3-methylcholanthrene at concentration of 25 nM. To be noted: Microsome.
For test [9], the species on record is Rattus norvegicus. Description: Maximum rate constant for 7-ethoxycoumarin deethylation in rat liver microsomes exposed to 3-methylcholanthrene at concentration of 50 nM. To be noted: Microsome.
The nature of test [10]: Compound was evaluated for inhibition constant, in liver microsomes from 3-methylcholanthrene-exposed rats. The arrangement: species or system Rattus norvegicus, Microsome.
The species named for test [11] is Rattus norvegicus. Kind of test: Maximum rate constant for 7-ethoxycoumarin deethylation in rat liver microsomes exposed to beta-naphthoflavone at concentration of 27.5 uM. The note with it: Microsome. An outline of the steps:
as §2

Test [12] in a line: Compound was evaluated for inhibition constant, in liver microsomes from beta-naphthoflavone-exposed rats. The arrangement: species or system Rattus norvegicus, Microsome.
The species entered for test [13] is Rattus norvegicus. Description: Vmax determined by 7-ethoxycoumarin deethylation in the presence by liver microsomes from rats exposed to 3-methylcholanthrene at concentration of 10 nM. To be noted: Microsome.
For test [14], the species on record is Rattus norvegicus. Kind of test: Michaelis-Menten constant for 7-ethoxycoumarin deethylation in rat liver microsomes exposed to 3-methylcholanthrene at a concentration of 25 uM. To be noted: Microsome. An outline of the steps: as §2
Test [15] is filed under the species Rattus norvegicus. Description: Maximum rate constant for 7-ethoxycoumarin deethylation in rat liver microsomes exposed to beta-naphthoflavone at 50 uM. To be noted: Microsome. An outline of the steps: as §2
The species named for test [16] is Rattus norvegicus. Description: Michaelis-Menten constant for 7-ethoxycoumarin deethylation in rat liver microsomes exposed to beta-naphthoflavone at 5 uM. To be noted: Microsome. In a few lines:
as §2

The species named for test [17] is Rattus norvegicus. Description: Maximum rate constant for 7-ethoxycoumarin deethylation in rat liver microsomes exposed to 3-methylcholanthrene at concentration of 75 nM. The note with it: Microsome.
The species entered for test [18] is Rattus norvegicus. Kind of test: Michaelis-Menten constant for 7-ethoxycoumarin deethylation in rat liver microsomes exposed to 3-methylcholanthrene at concentration of 25 nM. The note with it: Microsome.
The species entered for test [19] is Rattus norvegicus. Description: Michaelis-Menten constant for 7-ethoxycoumarin deethylation in rat liver microsomes exposed to 3-methylcholanthrene at concentration of 50 nM. To be noted: Microsome.
For test [20], the species on record is Rattus norvegicus. Kind of test: Michaelis-Menten constant for 7-ethoxycoumarin deethylation in rat liver microsomes exposed to 3-methylcholanthrene at concentration of 75 nM. To be noted: Microsome.
The species entered for test [21] is Rattus norvegicus. Kind of test: Maximum rate constant for 7-ethoxycoumarin deethylation in rat liver microsomes exposed to beta-naphthoflavone at 500 uM. To be noted: Microsome. An outline of the steps: as §2
The species named for test [22] is Rattus norvegicus. Description: Michaelis-Menten constant for 7-ethoxycoumarin deethylation in rat liver microsomes exposed to beta-naphthoflavone at 500 uM. The note with it: Microsome. In a few lines: as §3
For test [23], the species on record is Rattus norvegicus. Description: Maximum rate constant for 7-ethoxycoumarin deethylation in rat liver microsomes exposed to beta-naphthoflavone at 1500 uM. The note with it: Microsome. In a few lines: as §2
The species named for test [24] is Rattus norvegicus. Description: Michaelis-Menten constant for 7-ethoxycoumarin deethylation in rat liver microsomes exposed to beta-naphthoflavone at 1500 nM. To be noted: Microsome.
The species named for test [25] is Rattus norvegicus. Kind of test: Michaelis-Menten constant for 7-ethoxycoumarin deethylation in rat liver microsomes exposed to beta-naphthoflavone at 1000 nM. To be noted: Microsome.
Test [26] is filed under the species Rattus norvegicus. Description: Maximum rate constant for 7-ethoxycoumarin deethylation in rat liver microsomes exposed to beta-naphthoflavone at 1000 nM. The note with it: Microsome.
The species entered for test [27] is Rattus norvegicus. Description: Michaelis-Menten constant for 7-ethoxycoumarin deethylation in rat liver microsomes exposed to exposed to 3-methylcholanthrene at concentration. To be noted: Microsome.
The species named for test [28] is Rattus norvegicus. Description: Compound was evaluated for alpha -rate constant, in liver microsomes from beta-naphthoflavone-exposed rats; competitive inhibition. To be noted: Microsome. An outline of the steps:
as §1

The species named for test [29] is Rattus norvegicus. Description: Maximum rate constant for 7-ethoxycoumarin deethylation in rat liver microsomes exposed to beta-naphthoflavone at concentration of 1000 uM. The note with it: Microsome. In a few lines: as §2
The species named for test [30] is Rattus norvegicus. Description: Maximum rate constant for 7-ethoxycoumarin deethylation in rat liver microsomes exposed to 3-methylcholanthrene at concentration of 100 nM. The note with it: Microsome.
The species entered for test [31] is Rattus norvegicus. Kind of test: Maximum rate constant for 7-ethoxycoumarin deethylation in rat liver microsomes exposed to beta-naphthoflavone at concentration of 500 uM. The note with it: Microsome. An outline of the steps:
as §2

Test [32] is filed under the species Rattus norvegicus. Description: Maximum rate constant for 7-ethoxycoumarin deethylation in rat liver microsomes exposed to 3-methylcholanthrene at concentration of 200 uM. The note with it: Microsome, 225 nM, in the assay text read “225 nM” for “200 uM”. In a few lines:
as §2

The species entered for test [33] is Rattus norvegicus. Kind of test: Michaelis-Menten constant for 7-ethoxycoumarin deethylation in rat liver microsomes exposed to 3-methylcholanthrene at concentration of 100 uM. The note with it: Microsome. In a few lines:
as §2

For test [34], the species on record is Rattus norvegicus. Description: Maximum rate constant for 7-ethoxycoumarin deethylation in rat liver microsomes exposed to beta-naphthoflavone at concentration of 1500 uM. To be noted: Microsome. An outline of the steps:
as §2

Molecules are shown by their SMILES.

With `c1ccc(-c2c[nH]cn2)cc1`, the results for the Alpha Ki in [1] and in [2] were 64000 nM and 75 µM, respectively.
Regarding `O=c1cc(-c2ccccc2)oc2c1ccc1ccccc12` [ALPHA-NAPHTHOFLAVONE], the results for the Alpha Ki in [1] and in [2] were 33 nM and 0.048 µM, respectively. Moreover, the Km stood at 17 µM in [3]; 23.4 µM in test [4]; 25.7 µM in test [6]; 19.6 µM in test [7]; 17.3 µM in test [14]; 18.5 µM in [16]. Further, the Vmax (pM min-1 mg-1) was determined as 1220 in test [5]; 108 in test [8]; 69 in [9]; 904 in test [11]; 137 in test [13]; 665 in test [15]. For the same molecule, the Ki in [10] was 17 nM; in test [12] it was 24 nM.
Consider `O=c1cc(-c2ccccc2)oc2ccc3ccccc3c12` [BETA-NAPHTHOFLAVONE], for which the Alpha Ki was 280 nM in [1] and 4 µM in test [2]. Also, the Vmax (pM min-1 mg-1) in test [17] was 134; in test [8], 159; in [21], 1200; in [9] it was 143; in [23], 1000; in test [26] it was 1100. In addition, the Michaelis-Menten constant (Km) in test [18] was 19.2 µM; in test [19] it was 26.6 µM; in test [20], 39.7 µM; in [22], 33.9 µM; in test [24], 93.2 µM; in [25] it was 60 µM. For the same molecule, the inhibition constant Ki in [10] was 26 nM; in test [12] it was 130 nM.
In the case of `O=c1cc(-c2ccccc2)oc2ccccc12` [FLAVONE], the figures for the Alpha Ki in test [1] and in [28] were 570 nM and “Competitive inhibition”, respectively. Moreover, the Km in test [27] was 62.6 µM; in test [19] it was 22.3 µM; in [22] it was 50.3 µM; in test [24] it was 136 µM; in test [25], 115 µM; in test [33], 35.8 µM. In addition, the Vmax (pM min-1 mg-1) in [29] was found to be 1370; in test [9], 153; in test [30], 149; in test [31], 1340; in test [32] it was 120; in [34], 1330. The inhibitory constant (Ki) stood at 33 nM in test [10] and 190 nM in [12].
